In ChEMBL document CHEMBL1275442, “Pharmacokinetics and tissue distribution of anidulafungin in rats” (Antimicrob Agents Chemother, 2008):

Columns and labels:
Cerebrospinal fluid [1] = assay: Cmax in F344 rat cerebrospinal fluid assessed as total compound-derived radioactivity per gram of tissue at 5 mg/kg, iv administered as single bolus dose […]; assay type: ADME, organism-based; design: dose 5 mg/kg, route intravenous; settings: in vivo
Summary of the method: (§1)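 Same F344 study: single 5 mg/kg IV [¹⁴C]anidulafungin given over about 5 min. Total drug-derived radioactivity (parent plus metabolites) counted by liquid scintillation, in […]. Noncompartmental analysis of the composite mean profile.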

[2] = Drug level in Long Evans rat eye assessed as radioactivity per gram of tissue at 5 mg/kg, iv administered as single bolus dose measured 24 hrs postdose by autoradiography; assay type: ADME, organism-based; design: dose 5 mg/kg, route intravenous; settings: in vivo
Summary of the method: (§2)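 Male pigmented Long Evans (HsdBlu:LE) rats, 7.5 weeks old, 202 to 217 g, single iv [¹⁴C]anidulafungin; one rat per sampling time. Euthanized by isoflurane and cardiac-puncture exsanguination. Sagittal whole-body sections quantified by phosphorimaging autoradiography, single samples corrected for section thickness across multiple sections per tissue. Concentrations (μg eq/g drug-derived radioactivity) interpolated from least-squares standard curves per scan.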

[3] = Cmax in F344 rat lung at 5 mg/kg, iv administered as single bolus dose after 5 min by HPLC method; assay type: ADME, organism-based; design: dose 5 mg/kg, route intravenous
Summary of the method: (§3)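 Male F344 rats, 10–11 weeks, 223.6–243.8 g, given one IV dose of [¹⁴C]anidulafungin, 5 mg/kg, over about 5 min. Tissues and blood sampled at 0.083–72 h (n = 3 rats per time). Parent drug measured by HPLC; LLOQ/ULOQ were 20/5,120 ng/ml for plasma and 220/56,320 ng/g for tissue. Noncompartmental parameters taken from the composite mean profile.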

Lung [4] = assay: Drug level in Long Evans rat lung assessed as radioactivity per gram of tissue at 5 mg/kg, iv administered as single bolus dose measured 0.5 hrs postdose by autoradiography; assay type: ADME, organism-based; design: dose 5 mg/kg, route intravenous; settings: in vivo; summary of the method: as §2
Lung [5] = assay: Cmax in F344 rat lung assessed as total compound-derived radioactivity per gram of tissue at 5 mg/kg, iv administered as single bolus dose after 5 mins by HPLC method; assay type: ADME, organism-based; design: dose 5 mg/kg, route intravenous; settings: in vivo; summary of the method: as §1
Lung [6] = assay: Half life in F344 rat lung assessed as total compound-derived radioactivity at 5 mg/kg, iv administered as single bolus dose […]; assay type: ADME, organism-based; design: dose 5 mg/kg, route intravenous; settings: in vivo
Summary of the method: (§4)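 Male F344 rats, 10 to 11 weeks old and 223.6 to 243.8 g, got one iv dose of [14C]anidulafungin at 5 mg/kg over about 5 min. Blood, CSF, kidney, liver, lung, quadriceps, spleen and skin were sampled predose and at 0.083 to 72 h, 3 rats per time. Total radioactivity (parent plus metabolites) was measured by liquid scintillation counting. Parameters were noncompartmental, from a composite mean profile.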

Spleen [7] = assay: AUC (0 to infinity) in F344 rat spleen at 5 mg/kg, iv administered as single bolus dose; assay type: ADME, organism-based; design: time infinity, dose 5 mg/kg, route intravenous; settings: in vivo; summary of the method: as §3
Lung [8] = assay: AUC (0 to infinity) in F344 rat lung at 5 mg/kg, iv administered as single bolus dose; assay type: ADME, organism-based; design: time infinity, dose 5 mg/kg, route intravenous; settings: in vivo; summary of the method: as §3
Spleen [9] = assay: Tmax in F344 rat spleen assessed as total compound-derived radioactivity at 5 mg/kg, iv administered as single bolus dose […]; assay type: ADME, organism-based; design: dose 5 mg/kg, route intravenous; settings: in vivo; summary of the method: as §4
Liver [10] = assay: Drug level in Long Evans rat liver assessed as high disposition of radioactivity per gram of tissue at 5 mg/kg, iv administered as single bolus dose measured 0.5 hrs postdose by autoradiography; assay type: ADME, organism-based; design: dose 5 mg/kg, route intravenous; settings: in vivo; summary of the method: as §2
Liver [11] = assay: AUC (0 to 24 hrs) in F344 rat liver assessed as total compound-derived radioactivity per gram of tissue at 5 mg/kg, iv administered as single bolus dose […]; assay type: ADME, organism-based; design: time < 24 hr, dose 5 mg/kg, route intravenous; settings: in vivo; summary of the method: as §1
Zone of skin = assay: Drug level in Long Evans rat skin assessed as radioactivity per gram of tissue at 5 mg/kg, iv administered as single bolus dose measured 0.5 hrs postdose by autoradiography; assay type: ADME, organism-based; design: dose 5 mg/kg, route intravenous; settings: in vivo
Summary of the method: (§5)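 Male pigmented Long Evans (HsdBlu:LE) rats, 7.5 weeks old and 202 to 217 g, got a single iv dose of [14C]anidulafungin at 5 mg/kg. One rat per time point (0.5, 6, 12, 24, 72, 168 h) was euthanised by isoflurane and cardiac-puncture exsanguination. Sagittal whole-body sections were quantified by phosphorimaging. Samples were thickness-corrected, and concentrations (μg eq/g) were interpolated from least-squares standard curves.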

[12] = Cmax in F344 rat muscle at 5 mg/kg, iv administered as single bolus dose after 30 min by HPLC method; assay type: ADME, organism-based, Muscle tissue; design: dose 5 mg/kg, route intravenous; summary of the method: as §3
Liver [13] = assay: AUC (0 to infinity) in F344 rat liver at 5 mg/kg, iv administered as single bolus dose; assay type: ADME, organism-based; design: time infinity, dose 5 mg/kg, route intravenous; settings: in vivo; summary of the method: as §3
Kidney = assay: AUC (0 to 24 hrs) in F344 rat kidney at 5 mg/kg, iv administered as single bolus dose; assay type: ADME, organism-based; design: time < 24 hr, dose 5 mg/kg, route intravenous; settings: in vivo; summary of the method: as §3
Muscle tissue [14] = assay: AUC (0 to 24 hrs) in F344 rat muscle assessed as total compound-derived radioactivity per gram of tissue at 5 mg/kg, iv administered as single bolus dose […]; assay type: ADME, organism-based; design: time < 24 hr, dose 5 mg/kg, route intravenous; settings: in vivo; summary of the method: as §1
Cerebrum = assay: Drug level in Long Evans rat cerebrum assessed as radioactivity per gram of tissue at 5 mg/kg, iv administered as single bolus dose measured 72 hrs postdose by autoradiography; assay type: ADME, organism-based; design: dose 5 mg/kg, route intravenous; settings: in vivo; summary of the method: as §2
Blood = assay: AUC (0 to infinity) in F344 rat blood assessed as total compound-derived radioactivity per gram of tissue at 5 mg/kg, iv administered as single bolus dose […]; assay type: ADME, organism-based; design: dose 5 mg/kg, route intravenous, time infinity; settings: in vivo; summary of the method: as §1
Cerebrospinal fluid [15] = assay: Drug level in Long Evans rat cerebrospinal fluid assessed as radioactivity per gram of tissue at 5 mg/kg, iv administered as single bolus dose measured 6 hrs postdose by autoradiography; assay type: ADME, organism-based; design: dose 5 mg/kg, route intravenous; settings: in vivo; summary of the method: as §2
Spleen [16] = assay: Drug level in Long Evans rat spleen assessed as radioactivity per gram of tissue at 5 mg/kg, iv administered as single bolus dose measured 72 hrs postdose by autoradiography; assay type: ADME, organism-based; design: dose 5 mg/kg, route intravenous; settings: in vivo; summary of the method: as §5
[17] = Tmax in F344 rat kidney at 5 mg/kg, iv administered as single bolus dose by HPLC method; assay type: ADME, organism-based; design: dose 5 mg/kg, route intravenous
Summary of the method: (§6)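 F344 males, 10 to 11 weeks old and 223.6 to 243.8 g, got a single 5 mg/kg iv dose of [14C]anidulafungin over about 5 min. Plasma and tissues were collected predose and at 0.083 to 72 h, n = 3 per time point. Parent drug was quantified by HPLC-UV, with LLOQ/ULOQ of 20/5,120 ng/ml in plasma and 220/56,320 ng/g in tissue. Noncompartmental parameters came from a composite mean concentration-time profile.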

Lung [18] = assay: Tmax in F344 rat lung assessed as total compound-derived radioactivity at 5 mg/kg, iv administered as single bolus dose […]; assay type: ADME, organism-based; design: dose 5 mg/kg, route intravenous; settings: in vivo; summary of the method: as §4
Liver [19] = assay: Half life in F344 rat liver assessed as total compound-derived radioactivity at 5 mg/kg, iv administered as single bolus dose […]; assay type: ADME, organism-based; design: dose 5 mg/kg, route intravenous; settings: in vivo; summary of the method: as §4
Muscle tissue [20] = assay: AUC (0 to 24 hrs) in F344 rat muscle at 5 mg/kg, iv administered as single bolus dose; assay type: ADME, organism-based; design: time < 24 hr, dose 5 mg/kg, route intravenous; settings: in vivo; summary of the method: as §3
[21] = Tmax in F344 rat muscle at 5 mg/kg, iv administered as single bolus dose by HPLC method; assay type: ADME, organism-based, Muscle tissue; design: dose 5 mg/kg, route intravenous; summary of the method: as §6
Lung [22] = assay: Drug level in Long Evans rat lung assessed as radioactivity per gram of tissue at 5 mg/kg, iv administered as single bolus dose measured 168 hrs postdose by autoradiography; assay type: ADME, organism-based; design: dose 5 mg/kg, route intravenous; settings: in vivo; summary of the method: as §2
[23] = Drug level in Long Evans rat eye assessed as radioactivity per gram of tissue at 5 mg/kg, iv administered as single bolus dose measured 6 hrs postdose by autoradiography; assay type: ADME, organism-based; design: dose 5 mg/kg, route intravenous; settings: in vivo; summary of the method: as §2
Muscle tissue [24] = assay: Drug level in Long Evans rat muscle assessed as radioactivity per gram of tissue at 5 mg/kg, iv administered as single bolus dose measured 6 hrs postdose by autoradiography; assay type: ADME, organism-based; design: dose 5 mg/kg, route intravenous; settings: in vivo; summary of the method: as §5

Compound `CCCCCOc1ccc(-c2ccc(-c3ccc([14C](=O)N[C@H]4C[C@@H](O)[C@@H](O)NC(=O)[C@@H]5[C@@H](O)[C@@H](C)CN5C(=O)[C@H]([C@@H](C)O)NC(=O)[C@H]([C@H](O)[C@@H](O)c5ccc(O)cc5)NC(=O)[C@@H]5C[C@@H](O)CN5C(=O)[C@H]([C@@H](C)O)NC4=O)cc3)cc2)cc1` [14C-ANIDULAFUNGIN] has a Cmax (Cerebrospinal fluid [1]) of 0.07 ugequiv/g, a Drug uptake [2] of 2.07 ugequiv and a Cmax [3] of 31100 ng/g. It also gave a Drug uptake (Lung [4]) of 22.31 ugequiv, a Cmax (Lung [5]) of 39.29 ugequiv/g and a t1/2 (Lung [6]) of 42.2 h. The AUC (Spleen [7]) was 567.95 µg·h/g, the AUC (Lung [8]) was 638.21 µg·h/g and the Tmax (Spleen [9]) was 30 min. It also gave a Drug uptake (Liver [10]) of 11.79 ugequiv, an AUC (Liver [11]) of 1346.94 ugequiv.hr/g and a Drug uptake (Zone of skin) of 5.42 ugequiv. It also gave a Cmax [12] of 3840 ng/g, an AUC (Liver [13]) of 767.22 µg·h/g and an AUC (Kidney) of 517.32 µg·h/g. The AUC (Muscle tissue [14]) was 102.96 ugequiv.hr/g, the Drug uptake (Cerebrum) was 0.47 ugequiv and the AUC (Blood) was 243.62 ugequiv.hr/g. The Drug uptake (Cerebrospinal fluid [15]) was 5.54 ugequiv, the Drug uptake (Spleen [16]) was 4.37 ugequiv and the Tmax [17] was 30 min. For the same compound, the Tmax (Lung [18]) was 4.98 min, the t1/2 (Liver [19]) was 69.2 h and the AUC (Muscle tissue [20]) was 54.33 µg·h/g. The Tmax [21] was 30 min, the Drug uptake (Lung [22]) was 0.96 ugequiv and the Drug uptake [23] was 1.74 ugequiv. The Drug uptake (Muscle tissue [24]) was 2.53 ugequiv.
